Activity, inhibition and IC50 data for one compound are collected here from ChEMBL document CHEMBL4613227, “Synthesis and evaluation of the HIF-1α inhibitory activity of 3(5)-substituted-4-(quinolin-4-yl)- and 4-(2-phenylpyridin-4-yl)pyrazoles as inhibitors of ALK5” (Bioorg Med Chem Lett, 2020).

In assay [1] the test system is HCT-116. Nature of the assay: Down regulation of TNF-induced VEGF protein expression in human HCT116 cells at 50 uM pretreated for 12 hrs followed by TNF stimulation and measured after 24 hrs by Western blot analysis. Type of assay: functional, cell-based. The method in brief: (§1)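 HCT116 pretreated 12 h with 50 μM, then TNF (10 ng/mL) 24 h; whole cell extracts immunoblotted for ICAM-1, MMP-9, VEGF with tubulin as loading reference.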
A general note: In western blotting, separated proteins are transferred to a membrane and probed.

The subject of assay [2] is HCT-116. Nature of the assay: Induction of apoptosis in human HCT116 cells assessed as early apoptotic cells at 50 uM after 12 hrs by Annexin-V/PI-staining based flow cytometric analysis (reference value: 1%). Type of assay: functional.
For assay [3], the system named is HCT-116. Nature of the assay: Induction of apoptosis in human HCT116 cells assessed as effect on cleaved caspase 3 expression at 50 uM after 12 hrs by Western blot analysis. It is filed as functional, cell-based.
Assay [4] has as its system HCT-116. Nature of the assay: Inhibition of hypoxia-induced HIF1alpha protein expression in human HCT116 cells incubated for 12 hrs under hypoxic condition by Western blot analysis. It is filed as functional, cell-based. The method in brief:
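HCT116 held under normoxia or hypoxia 12 h with graded concentrations; nuclear extracts probed for HIF-1α by Western blot, Topo-I as loading control.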

Assay [5] concerns HCT-116. Nature of the assay: Induction of apoptosis in human HCT116 cells assessed as early apoptotic cells at 50 uM preincubated for 12 hrs followed by TNF stimulation and measured after 24 hrs by Annexin-V/PI-staining based flow cytometric analysis (reference value: 2.8%). It is filed as functional.
The test system of assay [6] is HCT-116. The experiment in a line: Down regulation of TNF-induced ICAM-1 protein expression in human HCT116 cells at 50 uM pretreated for 12 hrs followed by TNF stimulation and measured after 24 hrs by Western blot analysis. Type of assay: functional, cell-based. The method in brief: as §1
Assay [7] deals with HCT-116. The experiment in a line: Induction of apoptosis in human HCT116 cells assessed as necrotic cells at 50 uM after 12 hrs by Annexin-V/PI-staining based flow cytometric analysis (reference value: 3.5%). Type of assay: functional.
Assay [8] concerns the target T1, TGF-beta receptor type-1 (Homo sapiens, UniProt P36897).
T1 sequence (P36897 whole entry): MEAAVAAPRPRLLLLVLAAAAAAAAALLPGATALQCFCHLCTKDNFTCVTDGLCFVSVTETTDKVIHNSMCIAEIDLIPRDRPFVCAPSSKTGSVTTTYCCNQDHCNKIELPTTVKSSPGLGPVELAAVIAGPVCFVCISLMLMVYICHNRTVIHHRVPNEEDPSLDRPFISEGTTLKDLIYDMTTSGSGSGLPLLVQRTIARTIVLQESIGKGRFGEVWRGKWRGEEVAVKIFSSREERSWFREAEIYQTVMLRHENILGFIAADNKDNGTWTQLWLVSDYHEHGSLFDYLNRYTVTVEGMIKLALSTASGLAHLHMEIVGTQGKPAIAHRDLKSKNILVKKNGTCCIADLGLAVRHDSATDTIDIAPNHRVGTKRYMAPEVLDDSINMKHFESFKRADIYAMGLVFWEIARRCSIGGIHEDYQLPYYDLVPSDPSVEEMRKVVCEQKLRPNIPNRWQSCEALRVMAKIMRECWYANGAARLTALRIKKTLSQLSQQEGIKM
The experiment in a line: Inhibition of recombinant GST-tagged human ALK5 expressed in baculovirus infected Sf9 insect cells. The method, boiled down: (§2)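 IC50 determination against ALK5 (human GST-fusion, Sf9 baculovirus) and p38α (untagged human, E. coli); values averaged from three independent experiments run in triplicate.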

The test system of assay [9] is HCT-116. The experiment in a line: Induction of apoptosis in human HCT116 cells assessed as effect on cleaved caspase 8 expression at 50 uM preincubated for 12 hrs followed by TNF-stimulation and measured after 24 hrs by Western blot analysis. It is filed as functional, cell-based. The method in brief:
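HCT116 pretreated 12 h with 50 μM, then TNF (10 ng/mL) 24 h; whole cell extracts blotted for cleaved caspase-8, cleaved caspase-3, cleaved PARP, tubulin.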

Assay [10] relates to HCT-116. Nature of the assay: Induction of apoptosis in human HCT116 cells assessed as late apoptotic cells at 50 uM preincubated for 12 hrs followed by TNF stimulation and measured after 24 hrs by Annexin-V/PI-staining based flow cytometric analysis (reference value: 1.4%). Type of assay: functional. (In general: A flow cytometer gives signals particle by particle.)
In assay [11] the test system is HCT-116. Nature of the assay: Down regulation of TNF-induced ICAM-1 mRNA expression in human HCT116 cells at 50 uM pretreated for 12 hrs followed by TNF stimulation and measured after 12 hrs by Western blot analysis. It is filed as functional, cell-based. The note with it: in the assay text read “RT-PCR analysis” for “Western blot analysis”. The method in brief:
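HCT116 preincubated 12 h with graded concentrations, then TNF 10 ng/mL for a further 12 h; ICAM-1, VEGF, MMP-9 transcripts measured by RT-PCR, GAPDH for equal RNA loading.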

Assay [12] deals with HCT-116. The experiment in a line: Induction of apoptosis in human HCT116 cells assessed as effect on cleaved caspase 8 expression at 50 uM after 12 hrs by Western blot analysis. Type of assay: functional, cell-based.
Assay [13] relates to HCT-116. The experiment in a line: Inhibition of TNFalpha-induced HIF1alpha expression in human HCT116 cells at 10 to 50 uM by Western blot analysis. It is filed as functional, cell-based. The method, boiled down:
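HCT116 exposed to TNF 10 ng/mL for 24 h with graded concentrations; total protein blotted for HIF-1α, Topo-I reprobe as loading control.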

Assay [14] concerns the target Mitogen-activated protein kinase 14 (Homo sapiens, UniProt Q16539). The experiment in a line: Inhibition of recombinant human p38alpha expressed in Escherichia coli. The method in brief: as §2

By IC50 is commonly meant the point on the concentration scale where inhibition reaches its midpoint.

Active and inactive are the calls of the source. The rule behind the calls is not given here.

Chain of Mitogen-activated protein kinase 14 (Q16539 whole entry): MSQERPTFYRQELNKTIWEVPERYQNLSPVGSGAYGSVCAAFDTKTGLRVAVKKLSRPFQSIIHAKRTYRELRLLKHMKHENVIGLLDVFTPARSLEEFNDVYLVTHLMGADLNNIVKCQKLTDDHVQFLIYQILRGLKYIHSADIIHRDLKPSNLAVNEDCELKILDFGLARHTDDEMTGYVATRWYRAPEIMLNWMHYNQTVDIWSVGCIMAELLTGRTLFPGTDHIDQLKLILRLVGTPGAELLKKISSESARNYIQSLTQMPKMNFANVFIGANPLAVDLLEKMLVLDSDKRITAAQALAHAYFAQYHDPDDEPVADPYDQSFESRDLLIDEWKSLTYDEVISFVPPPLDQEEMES

Regarding `Cc1cccc(-c2nn(CC(=S)Nc3cccc(C#N)c3)cc2-c2ccnc3ccccc23)n1`, the result in assay [1], in assay [3], in assay [6], in assay [9], in assay [11] and in [12] was Active. For the same compound, the Activity is 3.1% in assay [2], 4.4% in assay [5], 8.5% in assay [7] and 3.6% in assay [10]. Besides, in [4], the inhibition entry was “Dose-dependent effect”. The IC50 amounted to 69 nM in assay [8] and 104 nM in [14]. Besides, the inhibition entry in assay [13] is “Active”.
